Laboratory results: ChEMBL document CHEMBL1121608, “Modification of the 5' position of purine nucleosides. 2. Synthesis and some cardiovascular properties of adenosine-5'-(N-substituted)carboxamides” (J Med Chem, 1980)

Columns and labels:
Canis familiaris [1] = assay: tested for percent increase in coronary sinus partial pressure of oxygen (PO2) in open chest anesthetized dog at intravenous dosage of 1 mg/kg; type: functional, Canis lupus familiaris
Canis familiaris [2] = assay: Tested for the percent increase in aortic blood pressure (BP) in open chest anesthetized dog at intravenous dosage of 5.00 mg/kg; type: functional, Canis lupus familiaris, Artery
Method in brief: (§1)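 Open-chest anesthetized dogs, compound given iv at the stated dose. Aortic blood pressure is reported as the change from the control (pre-dose) value. Other set-up follows the group's earlier cardiovascular protocol.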

Canis familiaris [3] = assay: Total time in minutes elapsed from the initiation of the change until return to the pretest value of oxygen partial pressure in coronary sinus of anesthetized dog at intravenous dosage of 5 mg/kg; type: functional, Canis lupus familiaris
Method in brief: (§2)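 Open-chest anesthetized dogs given compound by intravenous injection. Coronary sinus PO2 was monitored, and duration was the total time in minutes from the onset of the change until return to the pretest value.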

Canis familiaris [4] = assay: Total time in minutes elapsed from the initiation of the change until return to the pretest value of blood pressure in coronary sinus of anesthetized dog at intravenous dosage of 5 mg/kg; type: functional, Canis lupus familiaris
Canis familiaris [5] = assay: Total time in minutes elapsed from the initiation of the change until return to the pretest value of heart rate in coronary sinus of anesthetized dog at intravenous dosage of 5.00 mg/kg; type: functional, Canis lupus familiaris
Canis familiaris [6] = assay: Tested for the percent increase in coronary sinus partial pressure of oxygen (PO2) in open chest anesthetized dog at intravenous dosage of 5.00 mg/kg; type: functional, Canis lupus familiaris
[7] = Lethal dose in mice after intraperitoneal administration; type: toxicity, organism-based; details: mouse, in vivo, ip
Method in brief: (§3)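 Male and female mice, three per dose group, were given the compound by the stated route in increments of 0.5 log doses. The LD50 was estimated as an approximate value.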

Canis familiaris [8] = assay: Total time in minutes elapsed from the initiation of the change until return to the pretest value of oxygen partial pressure in coronary sinus of anesthetized dog at intravenous dosage of 1 mg/kg; type: functional, Canis lupus familiaris; method in brief: as §2
[9] = Lethal dose in mice after peroral administration; type: toxicity, organism-based; details: mouse, in vivo, po; method in brief: as §3
Canis familiaris [10] = assay: tested for the percent increase in heart rate (HR) in open chest anesthetized dog at intravenous dosage of 1 mg/kg; type: functional, Canis lupus familiaris
Canis familiaris [11] = assay: tested for the percent increase in aortic blood pressure (BP) in open chest anesthetized dog at intravenous dosage of 1 mg/kg; type: functional, Canis lupus familiaris, Artery
Method in brief: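 Open-chest anesthetized dogs received intravenous doses. Aortic blood pressure was recorded as the change from control.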

Canis familiaris [12] = assay: Total time in minutes elapsed from the initiation of the change until return to the pretest value of heart rate in coronary sinus of anesthetized dog at intravenous dosage of 1 mg/kg; type: functional, Canis lupus familiaris
Canis familiaris [13] = assay: Total time in minutes elapsed from the initiation of the change until return to the pretest value of blood pressure in coronary sinus of anesthetized dog at intravenous dosage of 1 mg/kg; type: functional, Canis lupus familiaris
Canis familiaris [14] = assay: Tested for percent increase in coronary sinus partial pressure of oxygen (PO2) in open chest anesthetized dog at intravenous dosage of 0.01 mg/kg; type: functional, Canis lupus familiaris
Canis familiaris [15] = assay: Total time in minutes elapsed from the initiation of the change until return to the pretest value of heart rate in coronary sinus of anesthetized dog at intravenous dosage of 0.10 mg/kg; type: functional, Canis lupus familiaris; details: dose 0.1 mg/kg
Canis familiaris [16] = assay: Total time in minutes elapsed from the initiation of the change until return to the pretest value of oxygen partial pressure in coronary sinus of anesthetized dog at intravenous dosage of 0.01 mg/kg; type: functional, Canis lupus familiaris
Canis familiaris [17] = assay: Total time in minutes elapsed from the initiation of the change until return to the pretest value of blood pressure in coronary sinus of anesthetized dog at intravenous dosage of 0.10 mg/kg; type: functional, Canis lupus familiaris; details: dose 0.1 mg/kg
Method in brief: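 Open-chest anesthetized dogs were given the compound intravenously. Duration is the total minutes from the start of the change until return to the pretest value. Blood pressure was recorded as change from control.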

Canis familiaris [18] = assay: Total time in minutes elapsed from the initiation of the change until return to the pretest value of oxygen partial pressure in coronary sinus of anesthetized dog at intravenous dosage of 0.10 mg/kg; type: functional, Canis lupus familiaris; details: dose 0.1 mg/kg
Canis familiaris [19] = assay: Total time in minutes elapsed from the initiation of the change until return to the pretest value of heart rate in coronary sinus of anesthetized dog at intravenous dosage of 0.01 mg/kg; type: functional, Canis lupus familiaris
Canis familiaris [20] = assay: Tested for the percent increase in coronary sinus partial pressure of oxygen (PO2) in open chest anesthetized dog at intravenous dosage of 0.10 mg/kg; type: functional, Canis lupus familiaris; details: dose 0.1 mg/kg
Canis familiaris [21] = assay: Total time in minutes elapsed from the initiation of the change until return to the pretest value of blood pressure in coronary sinus of anesthetized dog at intravenous dosage of 0.01 mg/kg; type: functional, Canis lupus familiaris
Canis familiaris [22] = assay: tested for the percent increase in heart rate (HR) in open chest anesthetized dog at intravenous dosage of 0.10 mg/kg; type: functional, Canis lupus familiaris; details: dose 0.1 mg/kg
Canis familiaris [23] = assay: Total time in minutes elapsed from the initiation of the change until return to the pretest value of blood pressure in coronary sinus of anesthetized dog at intravenous dosage of 0.05 mg/kg; type: functional, Canis lupus familiaris
Canis familiaris [24] = assay: Total time in minutes elapsed from the initiation of the change until return to the pretest value of oxygen partial pressure in coronary sinus of anesthetized dog at intravenous dosage of 0.05 mg/kg; type: functional, Canis lupus familiaris
Canis familiaris [25] = assay: tested for the percent increase in heart rate (HR) in open chest anesthetized dog at intravenous dosage of 0.05 mg/kg; type: functional, Canis lupus familiaris
Canis familiaris [26] = assay: Total time in minutes elapsed from the initiation of the change until return to the pretest value of heart rate in coronary sinus of anesthetized dog at intravenous dosage of 0.05 mg/kg; type: functional, Canis lupus familiaris
Canis familiaris [27] = assay: tested for percent increase in coronary sinus partial pressure of oxygen (PO2) in open chest anesthetized dog at intravenous dosage of 0.05 mg/kg; type: functional, Canis lupus familiaris
Canis familiaris [28] = assay: Total time in minutes elapsed from the initiation of the change until return to the pretest value of heart rate in coronary sinus of anesthetized dog at intravenous dosage of 10 mg/kg; type: functional, Canis lupus familiaris
Canis familiaris [29] = assay: Total time in minutes elapsed from the initiation of the change until return to the pretest value of blood pressure in coronary sinus of anesthetized dog at intravenous dosage of 10 mg/kg; type: functional, Canis lupus familiaris
Canis familiaris [30] = assay: Tested for the percent increase in aortic blood pressure (BP) in open chest anesthetized dog at intravenous dosage of 1.00 mg/kg; type: functional, Canis lupus familiaris, Artery; method in brief: as §1
Canis familiaris [31] = assay: Tested for percent increase in coronary sinus partial pressure of oxygen (PO2) in open chest anesthetized dog at intravenous dosage of 1.00 mg/kg; type: functional, Canis lupus familiaris
Canis familiaris [32] = assay: Tested for the percent increase in coronary sinus partial pressure of oxygen (PO2) in open chest anesthetized dog at intravenous dosage of 10.00 mg/kg; type: functional, Canis lupus familiaris
Canis familiaris [33] = assay: Total time in minutes elapsed from the initiation of the change until return to the pretest value of oxygen partial pressure in coronary sinus of anesthetized dog at intravenous dosage of 10 mg/kg; type: functional, Canis lupus familiaris; method in brief: as §2
Canis familiaris [34] = assay: Tested for the percent increase in aortic blood pressure (BP) in open chest anesthetized dog at intravenous dosage of 10.00 mg/kg; type: functional, Canis lupus familiaris, Artery; method in brief: as §1
Canis familiaris [35] = assay: Total time in minutes elapsed from the initiation of the change until return to the pretest value of blood pressure in coronary sinus of anesthetized dog at intravenous dosage of 1.00 mg/kg; type: functional, Canis lupus familiaris
Mus musculus [36] = assay: Tested for the lethal dose in mice after administration intraperitoneally; type: functional; details: ip; method in brief: as §3
Mus musculus [37] = assay: Tested for the lethal dose in mice after administration perorally; type: functional; details: po; method in brief: as §3
Canis familiaris [38] = assay: Total time in minutes elapsed from the initiation of the change until return to the pretest value of oxygen partial pressure in coronary sinus of anesthetized dog at intravenous dosage of 2 mg/kg; type: functional, Canis lupus familiaris; method in brief: as §2
Canis familiaris [39] = assay: Tested for percent increase in coronary sinus partial pressure of oxygen (PO2) in open chest anesthetized dog at intravenous dosage of 2.00 mg/kg; type: functional, Canis lupus familiaris
Canis familiaris [40] = assay: Tested for the percent increase in aortic blood pressure (BP) in open chest anesthetized dog at intravenous dosage of 2.00 mg/kg; type: functional, Canis lupus familiaris, Artery; method in brief: as §1
Canis familiaris [41] = assay: Total time in minutes elapsed from the initiation of the change until return to the pretest value of blood pressure in coronary sinus of anesthetized dog at intravenous dosage of 2 mg/kg; type: functional, Canis lupus familiaris
Canis familiaris [42] = assay: Total time in minutes elapsed from the initiation of the change until return to the pretest value of heart rate in coronary sinus of anesthetized dog at intravenous dosage of 2 mg/kg; type: functional, Canis lupus familiaris

## Nc1ncnc2c1ncn2C1O[C@H](C(=O)NC23CC4CC(CC(C4)C2)C3)[C@@H](O)[C@H]1O (stereo partly drawn)
Canis familiaris [1]
  PO2: 56%
Canis familiaris [2]
  BP: 5 mmHg
Canis familiaris [3]
  Duration: 60 min
Canis familiaris [4]
  Duration: 8 min
Canis familiaris [5]
  Duration: 60 min
Canis familiaris [6]
  PO2: 209%
[7]
  LD50: > 300 mg/kg
Canis familiaris [8]
  Duration: 30 min
[9]
  LD50: > 300 mg/kg
Canis familiaris [10]
  HR: 55%
Canis familiaris [11]
  BP: 22 mmHg
Canis familiaris [12]
  Duration: 2 min
Canis familiaris [13]
  Duration: 1 min

## NC(=O)[C@H]1OC(n2cnc3c(N)ncnc32)[C@H](O)[C@@H]1O (stereo partly drawn)
Canis familiaris [14]
  PO2: 79%
Canis familiaris [15]
  Duration: 240 min
Canis familiaris [16]
  Duration: 25 min
Canis familiaris [17]
  Duration: 240 min
Canis familiaris [18]
  Duration: 240 min
Canis familiaris [19]
  Duration: 25 min
[7]
  LD50: 5 mg/kg
Canis familiaris [20]
  PO2: 41%
[9]
  LD50: 50 mg/kg
Canis familiaris [21]
  Duration: 20 min
Canis familiaris [22]
  HR: 72%

## Nc1ncnc2c1ncn2C1O[C@H](C(=O)NCC2CC2)[C@@H](O)[C@H]1O (stereo partly drawn)
Canis familiaris [23]
  Duration: 120 min
Canis familiaris [24]
  Duration: 120 min
[7]
  LD50: 20 mg/kg
Canis familiaris [25]
  HR: 0%
Canis familiaris [26]
  Duration: 0 min
[9]
  LD50: 200 mg/kg
Canis familiaris [27]
  PO2: 47%

## CCN(CC)CCNC(=O)[C@H]1OC(n2cnc3c(N)ncnc32)[C@H](O)[C@@H]1O (stereo partly drawn)
Canis familiaris [28]
  Duration: 60 min
Canis familiaris [29]
  Duration: 22 min
Canis familiaris [30]
  BP: 0%
Canis familiaris [31]
  PO2: 57%
[7]
  LD50: 50 mg/kg
Canis familiaris [8]
  Duration: 6 min
[9]
  LD50: > 1000 mg/kg
Canis familiaris [32]
  PO2: 25%
Canis familiaris [33]
  Duration: 60 min
Canis familiaris [34]
  BP: 7%
Canis familiaris [12]
  Duration: 0 min
Canis familiaris [13]
  Duration: 0 min

## CN(C)C(=O)[C@H]1OC(n2cnc3c(N)ncnc32)[C@H](O)[C@@H]1O (stereo partly drawn)
Canis familiaris [35]
  Duration: 0 min
Canis familiaris [30]
  BP: 0%
Canis familiaris [31]
  PO2: 0%
[7]
  LD50: 50 mg/kg
Canis familiaris [8]
  Duration: 0 min
[9]
  LD50: 1000 mg/kg
Canis familiaris [12]
  Duration: 0 min

## Nc1ncnc2c1ncn2C1O[C@H](C(=O)NCc2ccccc2)[C@@H](O)[C@H]1O (stereo partly drawn)
Canis familiaris [1]
  PO2: 48%
Mus musculus [36]
  LD50: 200 mg/kg
Mus musculus [37]
  LD50: > 1000 mg/kg
Canis familiaris [8]
  Duration: 60 min
Canis familiaris [10]
  HR: 13%
Canis familiaris [11]
  BP: 5 mmHg
Canis familiaris [12]
  Duration: 24 min
Canis familiaris [13]
  Duration: 60 min

## Nc1ncnc2c1ncn2[C@@H]1O[C@H](CO)[C@@H](O)[C@H]1O [ADENOSINE]
Canis familiaris [38]
  Duration: 2 min
Canis familiaris [39]
  PO2: 200%
Canis familiaris [40]
  BP: 60 mmHg
Canis familiaris [41]
  Duration: 2 min
Canis familiaris [42]
  Duration: 4 min
